Experimental data reported in ChEMBL document CHEMBL2413013, “Triplex-forming ability of oligonucleotides containing 1-aryl-1,2,3-triazole nucleobases linked via a two atom-length spacer” (Bioorg Med Chem, 2013).

Key:
[1] = Binding affinity to hairpin double stranded DNA AT base pair in sodium cacodylate buffer at pH 6.8 assessed as triplex-forming ability measuring melting temperature after by UV melting experiment
Summary of the method: (§1)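 TFO and hairpin dsDNA target, each strand at 1.89 μM final, in 10 mM sodium cacodylate (pH 6.8) with 100 mM KCl and 50 mM MgCl₂. Annealed in boiling water, then cooled slowly to 5 °C. Melting was followed at 260 nm from 5 to 90 °C at 0.5 °C/min. Tm was taken by the two-point average method, mean of three independent runs.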

[2] = Binding affinity to hairpin double stranded DNA GC base pair in sodium cacodylate buffer at pH 6.8 assessed as triplex-forming ability measuring melting temperature after by UV melting experiment; summary of the method: as §1
[3] = Binding affinity to hairpin double stranded DNA CG base pair in sodium cacodylate buffer at pH 6.8 assessed as triplex-forming ability measuring melting temperature after by UV melting experiment; summary of the method: as §1
[4] = Binding affinity to hairpin double stranded DNA TA base pair in sodium cacodylate buffer at pH 6.8 assessed as triplex-forming ability measuring melting temperature after by UV melting experiment; summary of the method: as §1

CC(=O)N1CCCc2ccc(-n3cc(CC[C@H]4C[C@H](OP(=O)(O)OC[C@H]5O[C@@H](n6cc(C)c(=O)[nH]c6=O)C[C@@H]5O[PH](OCCC#N)(OC(C)[C@H]5O[C@@H](n6ccc(N)nc6=O)C[C@@H]5O[PH](OCCC#N)(OC[C@H]5O[C@@H](n6cc(C)c(=O)[nH]c6=O)C[C@@H]5O[PH](OCCC#N)(OC(C)[C@H]5O[C@@H](n6ccc(N)nc6=O)C[C@@H]5O[PH](OCCC#N)(OC[C@H]5O[C@@H](n6cc(C)c(=O)[nH]c6=O)C[C@@H]5O[PH](OCCC#N)(OC(C)[C@H]5O[C@@H](n6ccc(N)nc6=O)C[C@@H]5O[PH](OCCC#N)(OC[C@H]5O[C@@H](n6cc(C)c(=O)[nH]c6=O)C[C@@H]5O)N(C(C)C)C(C)C)N(C(C)C)C(C)C)N(C(C)C)C(C)C)N(C(C)C)C(C)C)N(C(C)C)C(C)C)N(C(C)C)C(C)C)[C@@H](CO[PH](OCCC#N)(O[C@H]5C[C@H](n6cc(C)c(=O)[nH]c6=O)O[C@@H]5CO[PH](OCCC#N)(O[C@H]5C[C@H](n6ccc(N)nc6=O)O[C@@H]5C(C)O[PH](OCCC#N)(O[C@H]5C[C@H](n6cc(C)c(=O)[nH]c6=O)O[C@@H]5CO[PH](OCCC#N)(O[C@H]5C[C@H](n6cc(C)c(=O)[nH]c6=O)O[C@@H]5CO[PH](OCCC#N)(O[C@H]5C[C@H](n6cc(C)c(=O)[nH]c6=O)O[C@@H]5CO[PH](OCCC#N)(O[C@H]5C[C@H](n6cc(C)c(=O)[nH]c6=O)O[C@@H]5CO[PH](OCCC#N)(O[C@H]5C[C@H](n6cc(C)c(=O)[nH]c6=O)O[C@@H]5CO)N(C(C)C)C(C)C)N(C(C)C)C(C)C)N(C(C)C)C(C)C)N(C(C)C)C(C)C)N(C(C)C)C(C)C)N(C(C)C)C(C)C)N(C(C)C)C(C)C)O4)nn3)cc21 (stereo partly specified)
Tm [1]: 21 °C
Tm [2]: 21 °C
Tm [3]: 26 °C
Tm [4]: 27 °C

Cc1cn([C@H]2C[C@H](O[PH](OCCC#N)(OC[C@H]3O[C@@H](n4cc(C)c(=O)[nH]c4=O)C[C@@H]3O[PH](OCCC#N)(OC[C@H]3O[C@@H](n4cc(C)c(=O)[nH]c4=O)C[C@@H]3O[PH](OCCC#N)(OC[C@H]3O[C@@H](n4cc(C)c(=O)[nH]c4=O)C[C@@H]3O[PH](OCCC#N)(OC[C@H]3O[C@@H](n4cc(C)c(=O)[nH]c4=O)C[C@@H]3O[PH](OCCC#N)(OC(C)[C@H]3O[C@@H](n4ccc(N)nc4=O)C[C@@H]3O[PH](OCCC#N)(OC[C@H]3O[C@@H](n4cc(C)c(=O)[nH]c4=O)C[C@@H]3O[PH](OCCC#N)(OC[C@H]3O[C@@H](CCc4cn(-c5cccc(O)c5)nn4)C[C@@H]3OP(=O)(O)OC[C@H]3O[C@@H](n4cc(C)c(=O)[nH]c4=O)C[C@@H]3O[PH](OCCC#N)(OC(C)[C@H]3O[C@@H](n4ccc(N)nc4=O)C[C@@H]3O[PH](OCCC#N)(OC[C@H]3O[C@@H](n4cc(C)c(=O)[nH]c4=O)C[C@@H]3O[PH](OCCC#N)(OC(C)[C@H]3O[C@@H](n4ccc(N)nc4=O)C[C@@H]3O[PH](OCCC#N)(OC[C@H]3O[C@@H](n4cc(C)c(=O)[nH]c4=O)C[C@@H]3O[PH](OCCC#N)(OC(C)[C@H]3O[C@@H](n4ccc(N)nc4=O)C[C@@H]3O[PH](OCCC#N)(OC[C@H]3O[C@@H](n4cc(C)c(=O)[nH]c4=O)C[C@@H]3O)N(C(C)C)C(C)C)N(C(C)C)C(C)C)N(C(C)C)C(C)C)N(C(C)C)C(C)C)N(C(C)C)C(C)C)N(C(C)C)C(C)C)N(C(C)C)C(C)C)N(C(C)C)C(C)C)N(C(C)C)C(C)C)N(C(C)C)C(C)C)N(C(C)C)C(C)C)N(C(C)C)C(C)C)N(C(C)C)C(C)C)[C@@H](CO)O2)c(=O)[nH]c1=O (stereo partly specified)
Tm [1]: 21 °C
Tm [2]: 21 °C
Tm [3]: 22 °C
Tm [4]: 22 °C

Cc1cn([C@H]2C[C@H](O[PH](OCCC#N)(OC[C@H]3O[C@@H](n4cc(C)c(=O)[nH]c4=O)C[C@@H]3O[PH](OCCC#N)(OC[C@H]3O[C@@H](n4cc(C)c(=O)[nH]c4=O)C[C@@H]3O[PH](OCCC#N)(OC[C@H]3O[C@@H](n4cc(C)c(=O)[nH]c4=O)C[C@@H]3O[PH](OCCC#N)(OC[C@H]3O[C@@H](n4cc(C)c(=O)[nH]c4=O)C[C@@H]3O[PH](OCCC#N)(OC(C)[C@H]3O[C@@H](n4ccc(N)nc4=O)C[C@@H]3O[PH](OCCC#N)(OC[C@H]3O[C@@H](n4cc(C)c(=O)[nH]c4=O)C[C@@H]3O[PH](OCCC#N)(OC[C@H]3O[C@@H](CCc4cn(-c5cccc(NC(N)=O)c5)nn4)C[C@@H]3OP(=O)(O)OC[C@H]3O[C@@H](n4cc(C)c(=O)[nH]c4=O)C[C@@H]3O[PH](OCCC#N)(OC(C)[C@H]3O[C@@H](n4ccc(N)nc4=O)C[C@@H]3O[PH](OCCC#N)(OC[C@H]3O[C@@H](n4cc(C)c(=O)[nH]c4=O)C[C@@H]3O[PH](OCCC#N)(OC(C)[C@H]3O[C@@H](n4ccc(N)nc4=O)C[C@@H]3O[PH](OCCC#N)(OC[C@H]3O[C@@H](n4cc(C)c(=O)[nH]c4=O)C[C@@H]3O[PH](OCCC#N)(OC(C)[C@H]3O[C@@H](n4ccc(N)nc4=O)C[C@@H]3O[PH](OCCC#N)(OC[C@H]3O[C@@H](n4cc(C)c(=O)[nH]c4=O)C[C@@H]3O)N(C(C)C)C(C)C)N(C(C)C)C(C)C)N(C(C)C)C(C)C)N(C(C)C)C(C)C)N(C(C)C)C(C)C)N(C(C)C)C(C)C)N(C(C)C)C(C)C)N(C(C)C)C(C)C)N(C(C)C)C(C)C)N(C(C)C)C(C)C)N(C(C)C)C(C)C)N(C(C)C)C(C)C)N(C(C)C)C(C)C)[C@@H](CO)O2)c(=O)[nH]c1=O (stereo partly specified)
Tm [1]: 23 °C
Tm [2]: 23 °C
Tm [3]: 27 °C
Tm [4]: 28 °C

Cc1cn([C@H]2C[C@H](O[PH](OCCC#N)(OC[C@H]3O[C@@H](n4cc(C)c(=O)[nH]c4=O)C[C@@H]3O[PH](OCCC#N)(OC[C@H]3O[C@@H](n4cc(C)c(=O)[nH]c4=O)C[C@@H]3O[PH](OCCC#N)(OC[C@H]3O[C@@H](n4cc(C)c(=O)[nH]c4=O)C[C@@H]3O[PH](OCCC#N)(OC[C@H]3O[C@@H](n4cc(C)c(=O)[nH]c4=O)C[C@@H]3O[PH](OCCC#N)(OC(C)[C@H]3O[C@@H](n4ccc(N)nc4=O)C[C@@H]3O[PH](OCCC#N)(OC[C@H]3O[C@@H](n4cc(C)c(=O)[nH]c4=O)C[C@@H]3O[PH](OCCC#N)(OC[C@H]3O[C@@H](OCc4cn(-c5cccc(O)c5)nn4)C[C@@H]3OP(=O)(O)OC[C@H]3O[C@@H](n4cc(C)c(=O)[nH]c4=O)C[C@@H]3O[PH](OCCC#N)(OC(C)[C@H]3O[C@@H](n4ccc(N)nc4=O)C[C@@H]3O[PH](OCCC#N)(OC[C@H]3O[C@@H](n4cc(C)c(=O)[nH]c4=O)C[C@@H]3O[PH](OCCC#N)(OC(C)[C@H]3O[C@@H](n4ccc(N)nc4=O)C[C@@H]3O[PH](OCCC#N)(OC[C@H]3O[C@@H](n4cc(C)c(=O)[nH]c4=O)C[C@@H]3O[PH](OCCC#N)(OC(C)[C@H]3O[C@@H](n4ccc(N)nc4=O)C[C@@H]3O[PH](OCCC#N)(OC[C@H]3O[C@@H](n4cc(C)c(=O)[nH]c4=O)C[C@@H]3O)N(C(C)C)C(C)C)N(C(C)C)C(C)C)N(C(C)C)C(C)C)N(C(C)C)C(C)C)N(C(C)C)C(C)C)N(C(C)C)C(C)C)N(C(C)C)C(C)C)N(C(C)C)C(C)C)N(C(C)C)C(C)C)N(C(C)C)C(C)C)N(C(C)C)C(C)C)N(C(C)C)C(C)C)N(C(C)C)C(C)C)[C@@H](CO)O2)c(=O)[nH]c1=O (stereo partly specified)
Tm [1]: 20 °C
Tm [2]: 21 °C
Tm [3]: 24 °C
Tm [4]: 21 °C
